Experimental findings from ChEMBL document CHEMBL1806371, “Selenocyanates and diselenides: a new class of potent antileishmanial agents” (Eur J Med Chem, 2011) are described below.

Some results are limits rather than exact numbers.

For data set [1], the system named is THP-1. Kind of data set: Cytotoxicity against human THP1 cells infected with Leishmania infantum MCAN/ES/89/IPZ229/1/89 at 3 uM by phase contrast microscopy. It is filed as cell-based. To be noted: thp-1, 3 µM. In a few lines:
(§1)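 Drug was added to PMA-differentiated THP-1 cells infected with eGFP amastigotes, at 1, 3 and 15 µM, alongside a DMSO control at the highest assay concentration. Propidium iodide was added to a final 5 µg/mL, and cells were examined at once by phase contrast and fluorescence microscopy; PI stains dead cells.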

The subject of data set [2] is Leishmania infantum. Kind of data set: Antileishmanial activity against Leishmania infantum MCAN/ES/89/IPZ229/1/89 promastigotes assessed as growth inhibition at 12.5 uM after 24 hrs. It is filed as functional. In a few lines: (§2)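 Log-phase L. infantum promastigotes (RPMI-1640, 10% FCS, 25 mM HEPES, pH 7.2, 26 °C) treated at 2×10^6 parasites/mL for 24 h. Screening used 25, 12.5 and 6.25 μM to give percent growth inhibition. Living cells measured by flow cytometry with propidium iodide exclusion. At least three independent experiments.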

The test system of data set [3] is Leishmania infantum. Kind of data set: Antileishmanial activity against Leishmania infantum MCAN/ES/89/IPZ229/1/89 amastigotes expressing GFP infected in human THP1 cells assessed as parasite infected cells after 48 hrs by flow cytometry (reference value: 35%). Type of data set: functional, THP-1.
For data set [4], the system named is Jurkat. Kind of data set: Cytotoxicity against human Jurkat cells infected with Leishmania infantum MCAN/ES/89/IPZ229/1/89 at 1 uM using propidium iodide staining by fluorescence contrast microscopy. It is filed as cell-based.
Data set [5] can be described thus: Selectivity ratio, ratio of IC50 for human Jurkat cells to IC50 for Leishmania infantum MCAN/ES/89/IPZ229/1/89 amastigotes. It is filed as ADME, cell-based. Conditions: read-out: Ratio IC50. In a few lines: (§3)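 Selectivity index is IC50 against Jurkat or THP-1 cells divided by IC50 against L. infantum amastigotes. Host cells were treated in log phase at 4×10^5 cells/mL for 24 h at 37 °C, 5% CO2, at 0.08, 0.4, 2.0, 10.0 and 50.0 μM. Viability was measured by flow cytometry with propidium iodide exclusion.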

Data set [6] in a line: Human intestinal absorption in human. Conditions: read-out: HIA. Type of data set: ADME, organism-based. The procedure, abridged: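 Values are computed, not measured. Human intestinal absorption (%) and Caco-2 permeability (nm/s) were predicted in silico with the PreADMET program.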
The subject of data set [7] is THP-1. The data set is described as follows: Cytotoxicity against human THP1 cells infected with Leishmania infantum MCAN/ES/89/IPZ229/1/89 at 1 uM using propidium iodide staining by fluorescence contrast microscopy. To be noted: thp-1, 1 µM. Type of data set: cell-based. In a few lines:
as §1

The test system of data set [8] is THP-1. The data set is described as follows: Cytotoxicity against human THP1 cells infected with Leishmania infantum MCAN/ES/89/IPZ229/1/89 at 1 uM by phase contrast microscopy. Type of data set: cell-based. Conditions: thp-1, 1 µM. The procedure, abridged:
as §1

For data set [9], the system named is Jurkat. The data set is described as follows: Cytotoxicity against human Jurkat cells infected with Leishmania infantum MCAN/ES/89/IPZ229/1/89 at 1 uM by phase contrast microscopy. Type of data set: cell-based.
In data set [10] the test system is Jurkat. Kind of data set: Cytotoxicity against human Jurkat cells infected with Leishmania infantum MCAN/ES/89/IPZ229/1/89 at 3 uM using propidium iodide staining by fluorescence contrast microscopy. It is filed as cell-based.
The subject of data set [11] is Jurkat. Kind of data set: Cytotoxicity against human Jurkat cells assessed as live cells in neubauer chamber after 24 hrs by trypan blue assay. Type of data set: cell-based.
Data set [12] has as its system THP-1. Kind of data set: Cytotoxicity against human THP1 cells infected with Leishmania infantum MCAN/ES/89/IPZ229/1/89 at 3 uM. It is filed as cell-based. Conditions: thp-1, 3 µM.
Data set [13] concerns Leishmania infantum. Kind of data set: Antileishmanial activity against Leishmania infantum MCAN/ES/89/IPZ229/1/89 promastigotes after 24 hrs […]. Type of data set: functional, organism-based. Conditions: MCAN/ES/89/IPZ229/1/89, 24 h. In a few lines: as §2
Data set [14] has as its system Leishmania infantum. Kind of data set: Antileishmanial activity against Leishmania infantum MCAN/ES/89/IPZ229/1/89 promastigotes assessed as growth inhibition at 25 uM after 24 hrs. It is filed as functional. The procedure, abridged:
as §2

The subject of data set [15] is Leishmania infantum. Kind of data set: Antileishmanial activity against Leishmania infantum MCAN/ES/89/IPZ229/1/89 axenic amastigotes infected expressing GFP in human […] cells assessed as axenic parasite killing at 3 uM after 48 hrs by propidium iodide staining based flow cytometry. It is filed as functional.
For data set [16], the system named is Leishmania infantum. The data set is described as follows: Antileishmanial activity against Leishmania infantum MCAN/ES/89/IPZ229/1/89 amastigotes expressing GFP infected in human THP1 cells assessed as reduction in parasite infection rate at 3 uM after 48 hrs by flow cytometry. Type of data set: functional, THP-1. Details: scale not given: the % may be the effect or the level left. On the technique in general: In flow cytometry, cells or beads pass a laser one at a time.

For data set [17], the system named is THP-1. Kind of data set: Cytotoxicity against human THP1 cells infected with Leishmania infantum MCAN/ES/89/IPZ229/1/89 at 3 uM using propidium iodide staining by fluorescence contrast microscopy. It is filed as cell-based. Conditions: thp-1, 3 µM. In a few lines: as §1
The nature of data set [18]: Permeability across human Caco2 cells. It is filed as ADME, cell-based. To be noted: Caco-2, read-out: permeability.
Data set [19] is described as follows: Selectivity ratio, ratio of IC50 for human THP1 cells to IC50 for Leishmania infantum MCAN/ES/89/IPZ229/1/89 amastigotes. Type of data set: ADME, cell-based. To be noted: THP-1 cells, read-out: Ratio IC50. The procedure, abridged: as §3
Data set [20] deals with THP-1. Kind of data set: Cytotoxicity against human THP1 cells assessed as live cells in neubauer chamber after 24 hrs by trypan blue assay. It is filed as cell-based. To be noted: THP-1, 24 h.
Data set [21] concerns Leishmania infantum. Kind of data set: Antileishmanial activity against Leishmania infantum MCAN/ES/89/IPZ229/1/89 axenic amastigotes infected in human THP1 cells expressing GFP assessed as complete killing of parasite at 3 uM after 48 hrs by propidium iodide staining based flow cytometry. Type of data set: functional, THP-1.
In data set [22] the test system is Leishmania infantum. The data set is described as follows: Antileishmanial activity against Leishmania infantum MCAN/ES/89/IPZ229/1/89 promastigotes assessed as growth inhibition at 6.25 uM after 24 hrs. It is filed as functional. The procedure, abridged: as §2
Data set [23] has as its system Jurkat. Kind of data set: Cytotoxicity against human Jurkat cells infected with Leishmania infantum MCAN/ES/89/IPZ229/1/89 at 3 uM by phase contrast microscopy. Type of data set: cell-based.
Data set [24] deals with Leishmania infantum. The data set is described as follows: Antileishmanial activity against Leishmania infantum MCAN/ES/89/IPZ229/1/89 amastigotes expressing GFP infected in human THP1 cells assessed as parasite infected cells at 3 uM after 48 hrs by flow cytometry (reference value: 35%). It is filed as functional, THP-1.
The subject of data set [25] is Leishmania infantum. The data set is described as follows: Antileishmanial activity against Leishmania infantum MCAN/ES/89/IPZ229/1/89 amastigotes after 24 hrs by microscopy. It is filed as functional, organism-based. To be noted: MCAN/ES/89/IPZ229/1/89, 24 h. The procedure, abridged: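 Axenic L. infantum amastigotes (M199, 10% FCS, pH 5.4, 37 °C) treated in log phase at 1×10^6 parasites/mL for 24 h. Living cells counted by flow cytometry with propidium iodide exclusion, with microscopic observation by phase contrast or fluorescence. At least three independent experiments.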

The test system of data set [26] is Leishmania infantum. Kind of data set: Ratio of edelfosine IC50 to compound IC50 for Leishmania infantum MCAN/ES/89/IPZ229/1/89 amastigotes. It is filed as functional.
The subject of data set [27] is Leishmania infantum. The data set is described as follows: Ratio of miltefosine IC50 to compound IC50 for Leishmania infantum MCAN/ES/89/IPZ229/1/89 amastigotes. Type of data set: functional.

By IC50 is commonly meant the concentration that gives 50% inhibition.

Take `Nc1ccc([Se][Se]c2ccc(N)cc2)cc1`: the Activity result in the data set with THP-1 [1] is reported as “Non-toxic”; in the data set with Leishmania infantum [3], 9%; in the data set on Jurkat [4], “Non-toxic”; in the data set on THP-1 [7] it was “Non-toxic”; with THP-1 [8] it was “Non-toxic”; in the data set on Jurkat [9], “Non-toxic”. Further, the Activity result with Jurkat [10] is “Non-toxic”; in the data set on THP-1 [12] it was “Non-toxic”; in the data set on Leishmania infantum [15], 100%; with Leishmania infantum [16], 74%; with THP-1 [17] it was “Non-toxic”; with Leishmania infantum [21], 100%. Besides, the Activity entry in the data set on Jurkat [23] is listed as “Non-toxic”. For the same compound, the GI in the data set on Leishmania infantum [2] came out at 97.6%; in the data set on Leishmania infantum [14], 98%; in the data set on Leishmania infantum [22], 95.8%. Besides, the figures for the selectivity ratio in data set [5] and in [19] were 32 and 24, respectively. Also, the Fa in [6] was 97.6%. Also, the results for the IC50 in the data set on Jurkat [11], with Leishmania infantum [13] and in the data set on THP-1 [20] were 12.1 µM, 0.96 µM and 14 µM, respectively. Also, the Papp in data set [18] turned out to be 2.29 ×10⁻⁶ cm/s.
Take `CCCCCCCCCCCCCCCCCCOCC(COP(=O)([O-])OCC[N+](C)(C)C)OC` (stereo not drawn) [EDELFOSINE]: the selectivity ratio in data set [5] came out at 15; in data set [19], 6. Also, in data set [6], the Fa was found to be 98.4%. Moreover, in the data set on Leishmania infantum [24], the Activity is 5%. Further, the IC50 in the data set with Jurkat [11] amounted to 12.2 µM; in the data set with Leishmania infantum [25] it was 0.82 µM; in the data set on Leishmania infantum [13], 3.65 µM; in the data set with THP-1 [20] it was 4.96 µM. For the same compound, the Papp in data set [18] amounted to 3.94 ×10⁻⁶ cm/s.
`CN(C)c1ccc([Se][Se]c2ccc(N(C)C)cc2)cc1`: the GI with Leishmania infantum [2] came to 67.7%; in the data set on Leishmania infantum [14], 77.6%; with Leishmania infantum [22] it was 51.5%. Also, the Activity with Leishmania infantum [3] is reported as 23%. For the same compound, the selectivity ratio in data set [5] was greater than 65; in data set [19], 29. Besides, the Fa in data set [6] stood at 100%. The results for the half-inhibitory concentration (IC50) in the data set with Jurkat [11] and in the data set on THP-1 [20] were greater than 50 µM and greater than 25 µM, respectively. In addition, the Papp in [18] is 5.61 ×10⁻⁶ cm/s.
`O=[N+]([O-])c1ccccc1C[Se][Se]Cc1ccccc1[N+](=O)[O-]`: the GI in the data set with Leishmania infantum [2] is listed as 58.9%; with Leishmania infantum [14] it was 77.2%; in the data set with Leishmania infantum [22], 50%. In addition, the selectivity ratio in data set [5] was found to be 9; in data set [19], 8. Also, the results for the “Ratio IC50” value with Leishmania infantum [26] and with Leishmania infantum [27] were 2.8 and 9.8, respectively. Further, the IC50 in the data set on Jurkat [11] stood at 2.62 µM; in the data set with Leishmania infantum [25] it was 0.29 µM; in the data set on Leishmania infantum [13] it was 12.5 µM; with THP-1 [20], 2.42 µM.
As to `c1ccc(C[Se][Se]Cc2ccccc2)cc1` [BISBENZYLDISELENIDE], the GI with Leishmania infantum [2] was 43.6%; with Leishmania infantum [14], 60.4%; in the data set with Leishmania infantum [22] it was 33.2%. Further, in the data set with Leishmania infantum [3], the Activity is 24%. The selectivity ratio in [5] amounted to 41; in [19], 51. For the same compound, the Fa in data set [6] was found to be 100%. Also, the IC50 with Jurkat [11] worked out at 26.1 µM; in the data set on Leishmania infantum [25], 0.63 µM; in the data set with THP-1 [20], 32.2 µM. The Papp in data set [18] was determined as 5.83 ×10⁻⁶ cm/s.
With `O=[N+]([O-])c1ccc(C[Se][Se]Cc2ccc([N+](=O)[O-])cc2)cc1`, the GI in the data set on Leishmania infantum [2] is on record as 96.3%; with Leishmania infantum [14], 98.7%; in the data set with Leishmania infantum [22], 81.8%. Besides, in the data set with Leishmania infantum [3], the Activity is on record as 17%. In addition, the figures for the selectivity ratio in data set [5] and in data set [19] were 71 and 77, respectively. Moreover, in data set [6], the Fa came to 98.3%. The “Ratio IC50” value in the data set with Leishmania infantum [26] is 2.2; with Leishmania infantum [27], 7.5. The IC50 is 26.8 µM in the data set on Jurkat [11], 0.38 µM with Leishmania infantum [25] and 18.8 µM in the data set on THP-1 [20]. Moreover, the Papp in data set [18] worked out at 2.01 ×10⁻⁶ cm/s.
`N#C[Se]Cc1ccccc1[N+](=O)[O-]`: the GI is listed as 89.8% with Leishmania infantum [2], 98.6% in the data set on Leishmania infantum [14] and 74% with Leishmania infantum [22]. Moreover, the selectivity ratio in data set [5] is 38; in [19] it was 21. Further, the “Ratio IC50” value in the data set with Leishmania infantum [26] was determined as 2.4; in the data set on Leishmania infantum [27], 8.3. Also, the IC50 with Jurkat [11] came to 12.9 µM; in the data set with Leishmania infantum [25], 0.34 µM; in the data set on Leishmania infantum [13] it was 3.32 µM; with THP-1 [20] it was 7.1 µM.
